From ChEMBL document CHEMBL4689842, “EUbOPEN Chemogenomics Library wave 1” (2021)

Test system: HEK-293T
Assay: Multiplex assay against HEK293T;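 as to Population Tubulin-Different-Phenotype (%): share of the cells with healthy nuclei that show this phenotype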
Type: toxicity, cell-based
Settings: human
Procedure, shortened: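 Cells stained live at seeding with Hoechst33342, BioTracker Green Microtubule Cytoskeleton Dye, MitoTracker Red and Annexin V Alexa Fluor 680 were imaged on a CQ1 microscope at 37°C and 5% CO2 after compound addition. Their classification by CellPathfinder machine-learning gating ran from Hoechst high-intensity objects versus normal cells, to healthy, pyknosed or fragmented nuclei among normal cells, to mitotic or apoptotic among pyknosed cells. Tubulin, mitochondrial-mass and membrane-permeability phenotypes are per cents of healthy-nucleus cells.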

[1] = 12 h, 1 µM, compound concentration 1 uM, replicate 1
[2] = 12 h, 1 µM, compound concentration 1 uM, replicate 2
[3] = 12 h, 10 µM, compound concentration 10 uM, replicate 1
[4] = 12 h, 10 µM, compound concentration 10 uM, replicate 2
[5] = 24 h, 1 µM, compound concentration 1 uM, replicate 1
[6] = 24 h, 1 µM, compound concentration 1 uM, replicate 2
[7] = 24 h, 10 µM, compound concentration 10 uM, replicate 1
[8] = 24 h, 10 µM, compound concentration 10 uM, replicate 2
[9] = 48 h, 1 µM, compound concentration 1 uM, replicate 1
[10] = 48 h, 1 µM, compound concentration 1 uM, replicate 2
[11] = 48 h, 10 µM, compound concentration 10 uM, replicate 1
[12] = 48 h, 10 µM, compound concentration 10 uM, replicate 2

## COc1cc2c(NC3CCN(C(C)C)CC3)nc(N3CCC(F)(F)CC3)nc2cc1OCCCN1CCCC1
[1]
  Population Apoptotic (%): 67%
  Population Fragmented Nuclei (%): 16%
  Population Healthy Nuclei (%): 32%
  Population Hoechst High Intensity Objects (%): 19%
  Population Membrane Permeable-Phenotype (%): 0%
  Population Mitochondria Different-Phenotype (%): 96%
  Population Mitotic Cells (%): 32%
  Population Normal (%): 80%
  Population Pyknosed Nuclei (%): 50%
  Population Tubulin-Different-Phenotype (%): 76%
  Total Cell Count: 324
[2]
  Population Apoptotic (%): 37%
  Population Fragmented Nuclei (%): 8%
  Population Healthy Nuclei (%): 40%
  Population Hoechst High Intensity Objects (%): 6%
  Population Membrane Permeable-Phenotype (%): 4%
  Population Mitochondria Different-Phenotype (%): 56%
  Population Mitotic Cells (%): 62%
  Population Normal (%): 93%
  Population Pyknosed Nuclei (%): 51%
  Population Tubulin-Different-Phenotype (%): 48%
  Total Cell Count: 235
[3]
  Population Apoptotic (%): 90%
  Population Fragmented Nuclei (%): 8%
  Population Healthy Nuclei (%): 26%
  Population Hoechst High Intensity Objects (%): 18%
  Population Membrane Permeable-Phenotype (%): 0%
  Population Mitochondria Different-Phenotype (%): 100%
  Population Mitotic Cells (%): 9%
  Population Normal (%): 81%
  Population Pyknosed Nuclei (%): 64%
  Population Tubulin-Different-Phenotype (%): 98%
  Total Cell Count: 298
[4]
  Population Apoptotic (%): 92%
  Population Fragmented Nuclei (%): 7%
  Population Healthy Nuclei (%): 24%
  Population Hoechst High Intensity Objects (%): 6%
  Population Mitochondria Different-Phenotype (%): 98%
  Population Mitotic Cells (%): 7%
  Population Normal (%): 93%
  Population Pyknosed Nuclei (%): 68%
  Population Tubulin-Different-Phenotype (%): 96%
  Total Cell Count: 245
[5]
  Population Apoptotic (%): 61%
  Population Fragmented Nuclei (%): 16%
  Population Healthy Nuclei (%): 42%
  Population Hoechst High Intensity Objects (%): 24%
  Population Membrane Permeable-Phenotype (%): 1%
  Population Mitochondria Different-Phenotype (%): 77%
  Population Mitotic Cells (%): 38%
  Population Normal (%): 75%
  Population Pyknosed Nuclei (%): 41%
  Population Tubulin-Different-Phenotype (%): 51%
  Total Cell Count: 348
[6]
  Population Apoptotic (%): 39%
  Population Fragmented Nuclei (%): 6%
  Population Healthy Nuclei (%): 60%
  Population Hoechst High Intensity Objects (%): 12%
  Population Membrane Permeable-Phenotype (%): 4%
  Population Mitochondria Different-Phenotype (%): 45%
  Population Mitotic Cells (%): 60%
  Population Normal (%): 87%
  Population Pyknosed Nuclei (%): 33%
  Population Tubulin-Different-Phenotype (%): 45%
  Total Cell Count: 272
[7]
  Population Apoptotic (%): 85%
  Population Fragmented Nuclei (%): 11%
  Population Healthy Nuclei (%): 23%
  Population Hoechst High Intensity Objects (%): 24%
  Population Membrane Permeable-Phenotype (%): 0%
  Population Mitochondria Different-Phenotype (%): 100%
  Population Mitotic Cells (%): 14%
  Population Normal (%): 75%
  Population Pyknosed Nuclei (%): 65%
  Population Tubulin-Different-Phenotype (%): 91%
  Total Cell Count: 324
[8]
  Population Apoptotic (%): 95%
  Population Fragmented Nuclei (%): 7%
  Population Healthy Nuclei (%): 25%
  Population Hoechst High Intensity Objects (%): 14%
  Population Membrane Permeable-Phenotype (%): 1%
  Population Mitochondria Different-Phenotype (%): 92%
  Population Mitotic Cells (%): 4%
  Population Normal (%): 85%
  Population Pyknosed Nuclei (%): 67%
  Population Tubulin-Different-Phenotype (%): 86%
  Total Cell Count: 244
[9]
  Population Apoptotic (%): 55%
  Population Fragmented Nuclei (%): 19%
  Population Healthy Nuclei (%): 41%
  Population Hoechst High Intensity Objects (%): 25%
  Population Membrane Permeable-Phenotype (%): 4%
  Population Mitochondria Different-Phenotype (%): 38%
  Population Mitotic Cells (%): 44%
  Population Normal (%): 75%
  Population Pyknosed Nuclei (%): 38%
  Population Tubulin-Different-Phenotype (%): 38%
  Total Cell Count: 368
[10]
  Population Apoptotic (%): 17%
  Population Fragmented Nuclei (%): 8%
  Population Healthy Nuclei (%): 78%
  Population Hoechst High Intensity Objects (%): 12%
  Population Membrane Permeable-Phenotype (%): 7%
  Population Mitochondria Different-Phenotype (%): 9%
  Population Mitotic Cells (%): 82%
  Population Normal (%): 87%
  Population Pyknosed Nuclei (%): 12%
  Population Tubulin-Different-Phenotype (%): 33%
  Total Cell Count: 508
[11]
  Population Apoptotic (%): 89%
  Population Fragmented Nuclei (%): 18%
  Population Healthy Nuclei (%): 10%
  Population Hoechst High Intensity Objects (%): 26%
  Population Membrane Permeable-Phenotype (%): 3%
  Population Mitochondria Different-Phenotype (%): 96%
  Population Mitotic Cells (%): 10%
  Population Normal (%): 73%
  Population Pyknosed Nuclei (%): 70%
  Population Tubulin-Different-Phenotype (%): 82%
  Total Cell Count: 347
[12]
  Population Apoptotic (%): 94%
  Population Fragmented Nuclei (%): 8%
  Population Healthy Nuclei (%): 38%
  Population Hoechst High Intensity Objects (%): 21%
  Population Membrane Permeable-Phenotype (%): 5%
  Population Mitochondria Different-Phenotype (%): 97%
  Population Mitotic Cells (%): 5%
  Population Normal (%): 78%
  Population Pyknosed Nuclei (%): 53%
  Population Tubulin-Different-Phenotype (%): 84%
  Total Cell Count: 232
